Structures can show the parent of a compound that is named as a salt.
Columns and labels:
[1] = system: Platelet; assay: Ratio of IC50 for platelet-activating factor-induced pig platelet aggregation to IC50 for ADP-induced pig platelet aggregation; format: functional, Sus scrofa
Outline: (§1)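 Fold ratios of IC50 values. Each IC50 came from pig PRP (2 × 10⁸ platelets/mL) light-transmission aggregometry at 37 °C for 5 min, in sextuplicate, with final ADP 10 µM, AA 350 µM, PAF 0.1 µM or thrombin 0.1 U/mL.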

[2] = system: Platelet; assay: Ratio of IC50 for thrombin-induced pig platelet aggregation to IC50 for ADP-induced pig platelet aggregation; format: functional, Sus scrofa; outline: as §1
[3] = Antiplatelet aggregation activity against platelet-activating factor-induced pig platelet aggregation after 5 mins by aggregometer; format: functional, cell-based; details: Sus scrofa
Outline: (§2)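 Pig blood from six pigs was spun at 1000 rpm for 10 min to give PRP, then at 1500g for 10 min to give PPP. PRP was adjusted to 2 × 10⁸ platelets/mL with autologous PPP. Test agent or NS was added at final 100 µM–1 nM. Agonists were at final concentrations of ADP 10 µM, AA 350 µM, PAF 0.1 µM and thrombin 0.1 U/mL. Light-transmission peak was read at 37 °C over 5 min, in sextuplicate. IC50 was taken from the concentration–inhibition curve.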

[4] = Antiplatelet aggregation activity against arachidonic acid-induced pig platelet aggregation after 5 mins by aggregometer; format: functional, cell-based; details: Sus scrofa; outline: as §2
[5] = system: Platelet; assay: Ratio of IC50 for arachidonic acid-induced pig platelet aggregation to IC50 for ADP-induced pig platelet aggregation; format: functional, Sus scrofa; outline: as §1
[6] = Antiplatelet aggregation activity against ADP-induced pig platelet aggregation after 5 mins by aggregometer; format: functional, cell-based; details: Sus scrofa; outline: as §2
[7] = system: Rattus norvegicus; assay: Antithrombotic activity in Wistar rat arterioveinos cannula model assessed as reduction of thrombus weight at 100 nmol/kg, iv; format: functional
Outline: (§3)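 Male Wistar rats, 250–300 g. Agents were dissolved in NS and kept on ice. Heparin sodium was injected into a thread-containing polyethylene cannula, then NS or agent was injected intravenously. The cannula joined the right carotid artery to the left jugular vein, and blood flowed through it for 15 min. Wet thrombus weight on the thread was recorded as mean ± SD, n = 12.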

[8] = system: Platelet; assay: Ratio of TCCA IC50 to compound IC50 for ADP-induced pig platelet aggregation; format: functional, Sus scrofa; outline: as §1
[9] = Antiplatelet aggregation activity against thrombin-induced pig platelet aggregation after 5 mins by aggregometer; format: functional, cell-based; details: Sus scrofa; outline: as §2
[10] = Antiplatelet aggregation activity against collagen-induced platelet; format: functional, cell-based
[11] = system: Rattus norvegicus; assay: Antithrombotic activity in Wistar rat arterioveinos cannula model assessed as reduction of thrombus weight at 100 nmol/kg, po; format: functional
Outline: (§4)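 Male Wistar rats received agent in NS, or NS alone, orally. Blood then passed from the right carotid artery to the left jugular vein through a thread-containing polyethylene cannula for 15 min. Wet thrombus weight was reported as mean ± SD, n = 12.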

[12] = system: Rattus norvegicus; assay: Antithrombotic activity in Wistar rat arterioveinos cannula model assessed as reduction of thrombus weight at 1 nmol/kg, iv; format: functional; outline: as §3
[13] = system: Rattus norvegicus; assay: Antithrombotic activity in Wistar rat arterioveinos cannula model assessed as reduction of thrombus weight at 10 nmol/kg, iv; format: functional; outline: as §3
[14] = system: Rattus norvegicus; assay: Antithrombotic activity in Wistar rat arterioveinos cannula model assessed as reduction of thrombus weight at 5 umol/kg, iv; format: functional; outline: as §3
[15] = system: Rattus norvegicus; assay: Antithrombotic activity in Wistar rat arterioveinos cannula model assessed as reduction of thrombus weight at 167 umol/kg, po; format: functional; outline: as §4
[16] = system: Rattus norvegicus; assay: Antithrombotic activity in Wistar rat arterioveinos cannula model assessed as reduction of thrombus weight at 167 umol/kg, iv; format: functional; outline: as §3
[17] = system: Rattus norvegicus; assay: Antithrombotic activity in Wistar rat arterioveinos cannula model assessed as reduction of thrombus weight at 1 umol/kg, iv; format: functional; outline: as §3

Row | SMILES | Ratio IC50 [1] | Ratio IC50 [2] | IC50 [3] [nM] | IC50 [4] [nM] | Ratio IC50 [5] | IC50 [6] [nM] | Thrombus weight [7] [mg] | Ratio IC50 [8] | IC50 [9] [nM] | IC50 [10] [nM] | Activity [11] [mg] | Activity [12] [mg] | Activity [13] [mg] | Activity [14] [mg] | Activity [15] [mg] | Activity [16] [mg] | Activity [17] [mg]
1 | N[C@@H](CC(=O)O)C(=O)N1Cc2[nH]c3ccccc3c2C[C@H]1C(=O)O | 2 | 4 | 13.1 | 24 | 3.6 | 6.62 | 14.4 | 106 | 26.6 | – | – | – | – | – | – | – | –
2 | N[C@@H](Cc1ccc(O)cc1)C(=O)N1Cc2[nH]c3ccccc3c2C[C@H]1C(=O)O | 1.9 | 3.7 | 15.1 | 25.2 | 3.2 | 7.76 | 15.49 | 90 | 28.4 | – | – | – | – | – | – | – | –
3 | N=C(N)NCCC[C@H](N)C(=O)N1Cc2[nH]c3ccccc3c2C[C@H]1C(=O)O | 1.9 | 3.1 | 18.2 | 27.5 | 2.9 | 9.47 | 16.68 | 74 | 29.7 | – | – | – | – | – | – | – | –
4 | COc1ccc2c(c1)[nH]c1c(C)nccc12 [HARMINE] | – | – | – | – | – | – | – | – | – | > 130000 | – | – | – | – | – | – | –
5 | CSCC[C@H](N)C(=O)N1Cc2[nH]c3ccccc3c2C[C@H]1C(=O)O | 1.9 | 3.9 | 12.4 | 23.5 | 3.6 | 6.5 | 13 | 108 | 25.3 | – | 13.49 | 22.59 | 17.67 | – | – | – | –
6 | c1ccc2c(c1)[nH]c1cnccc12 [NORHARMANE] | – | – | – | – | – | – | – | – | – | > 130000 | – | – | – | – | – | – | –
7 | NC(=O)C[C@H](N)C(=O)N1Cc2[nH]c3ccccc3c2C[C@H]1C(=O)O | 1.8 | 3.3 | 16.2 | 28.9 | 3.2 | 9.19 | 16.34 | 76 | 30 | – | – | – | – | – | – | – | –
8 | NCCCC[C@H](N)C(=O)N1Cc2[nH]c3ccccc3c2C[C@H]1C(=O)O | 1.5 | 3 | 17 | 30.1 | 2.7 | 11.1 | 16.54 | 63 | 33.4 | – | – | – | – | – | – | – | –
9 | N[C@@H](Cc1c[nH]c2ccccc12)C(=O)N1Cc2[nH]c3ccccc3c2C[C@H]1C(=O)O | 1.6 | 2.8 | 16.8 | 27.9 | 2.7 | 10.4 | 18.43 | 67 | 29.6 | – | – | – | – | – | – | – | –
10 | N[C@@H](Cc1cnc[nH]1)C(=O)N1Cc2[nH]c3ccccc3c2C[C@H]1C(=O)O | 2.1 | 4 | 15.5 | 24.9 | 3.4 | 7.31 | 15.89 | 96 | 29 | – | – | – | – | – | – | – | –
11 | O=C(O)[C@@H]1Cc2c([nH]c3ccccc23)CN1 [CYCLOMETHYLTRYPTOPHAN] | – | – | 752 | 866 | – | 701 | – | – | 982 | – | – | – | – | 18.79 | – | – | –
12 | N[C@@H](CS)C(=O)N1Cc2[nH]c3ccccc3c2C[C@H]1C(=O)O | 2.1 | 3.9 | 14.7 | 24.4 | 3.4 | 7.1 | 15.25 | 99 | 27.6 | – | – | – | – | – | – | – | –
13 | Cc1nccc2c1[nH]c1cc(O)ccc12 [HARMOL HYDROCHLORIDE] | – | – | – | – | – | – | – | – | – | > 130000 | – | – | – | – | – | – | –
14 | CC(=O)Oc1ccccc1C(=O)O [ASPIRIN] | – | – | – | – | – | – | – | – | – | – | – | – | – | – | 17.9 | 15.21 | –
15 | CC[C@H](C)[C@H](N)C(=O)N1Cc2[nH]c3ccccc3c2C[C@H]1C(=O)O | 1.9 | 4.1 | 12.6 | 23.9 | 3.6 | 6.56 | 13.74 | 107 | 27 | – | 13.88 | 25.43 | 18.12 | – | – | – | –
16 | C[C@H](N)C(=O)N1Cc2[nH]c3ccccc3c2C[C@H]1C(=O)O | 2 | 4.1 | 13.6 | 24.6 | 3.7 | 6.71 | 14.61 | 104 | 27.4 | – | – | – | – | – | – | – | –
17 | C[C@@H](O)[C@H](N)C(=O)N1Cc2[nH]c3ccccc3c2C[C@H]1C(=O)O | 1.9 | 3.6 | 14.8 | 24.6 | 3.1 | 7.81 | 15.72 | 90 | 27.8 | – | – | – | – | – | – | – | –
18 | COc1ccc2c3c([nH]c2c1)C(C)=NCC3 [HARMALINE] | – | – | – | – | – | – | – | – | – | > 130000 | – | – | – | – | – | – | –
19 | Cc1nccc2c1[nH]c1ccccc12 [HARMAN] | – | – | – | – | – | – | – | – | – | > 130000 | – | – | – | – | – | – | –
20 | NCC(=O)N1Cc2[nH]c3ccccc3c2C[C@H]1C(=O)O | 2 | 3.7 | 16.8 | 26.5 | 3.1 | 8.56 | 19.29 | 82 | 31.9 | – | – | – | – | – | – | – | –
21 | CC(C)C[C@H](N)C(=O)N1Cc2[nH]c3ccccc3c2C[C@H]1C(=O)O | 1.9 | 3.9 | 16.9 | 26.8 | 3.1 | 8.7 | 25.26 | 81 | 34.1 | – | – | – | – | – | – | – | 10.55
22 | NC(=O)CC[C@H](N)C(=O)N1Cc2[nH]c3ccccc3c2C[C@H]1C(=O)O | 2.2 | 3.9 | 17.2 | 28.2 | 3.7 | 7.7 | 17.3 | 91 | 30.1 | – | – | – | – | – | – | – | –
23 | CC(C)[C@H](N)C(=O)N1Cc2[nH]c3ccccc3c2C[C@H]1C(=O)O | 2.3 | 4.2 | 17.7 | 27.3 | 3.5 | 7.8 | 18.56 | 90 | 32.5 | – | – | – | – | – | – | – | –
24 | CC1=NCCc2c1[nH]c1cc(O)ccc21 [HARMALOL] | – | – | – | – | – | – | – | – | – | > 130000 | – | – | – | – | – | – | –
25 | N[C@@H](CCC(=O)O)C(=O)N1Cc2[nH]c3ccccc3c2C[C@H]1C(=O)O | 1.4 | 3 | 14.8 | 29.6 | 2.9 | 10.2 | 16.6 | 68 | 30.9 | – | – | – | – | – | – | – | –
26 | N[C@@H](CO)C(=O)N1Cc2[nH]c3ccccc3c2C[C@H]1C(=O)O | 1.9 | 3.6 | 16.1 | 26.2 | 3 | 8.66 | 16.25 | 81 | 30.8 | – | – | – | – | – | – | – | –
27 | N[C@@H](Cc1ccccc1)C(=O)N1Cc2[nH]c3ccccc3c2C[C@H]1C(=O)O | 1.9 | 3.1 | 19 | 28.6 | 2.9 | 9.8 | 17.25 | 72 | 30.2 | – | – | – | – | – | – | – | –

— ChEMBL document CHEMBL1156185, “A class of 3S-2-aminoacyltetrahydro-beta-carboline-3-carboxylic acids: their facile synthesis, inhibition for platelet activation, and high in vivo anti-thrombotic potency” (J Med Chem, 2010)
